Assay results as given in ChEMBL document CHEMBL1121519, “Basic antiinflammatory compounds. N,N',N''-Trisubstituted guanidines” (J Med Chem, 1980).

Columns and labels:
[1] = molecular target: T1, Cyclooxygenase (Bos taurus) (UniProt O62664+O62698); test: Inhibition of prostaglandin synthetase in bovine seminal vesicle microsomes using Beckman liquid scintillation counter at 10 e-5 M; conditions: Microsome
Rattus norvegicus [2] = organism: Rattus norvegicus; test: Tested for inhibition in the rat paw injected with carrageenan.; format: functional; set-up: concentration or dose not given beside the values
Rattus norvegicus [3] = test: Percent inhibition of carrageenan paw edema in rat, administered orally at a dose of one tenth of oral lethal dose in mice; format: functional
In short: (§1)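 1 h later, 0.1 mL of 1% carrageenan was injected into the right hind-paw plantar tissue. Paw swelling was measured by mercury-displacement plethysmometry 3 h after carrageenan, compared with controls.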

[4] = Toxic score (3) was measured as lethal dose in orally administered mice; format: toxicity, organism-based; conditions: mouse, in vivo, po
In short: (§2)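 Score derived from mouse oral LD50 (Litchfield–Wilcoxon, four mice per dose), in mg/kg: >1000 = 3; 500-1000 = 2; <500 = 1.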

[5] = Lethal dose in mice determined by Litchfield and Wilcoxon methods after peroral administration.; format: toxicity, organism-based; conditions: mouse, in vivo, po
In short: (§3)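 Median lethal dose found after oral dosing of mice, four mice per dose level, and calculated by the Litchfield–Wilcoxon method.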

Rattus norvegicus [6] = organism: Rattus norvegicus; test: Tested for inhibition in the rat paw not injected with […].; format: functional; set-up: concentration or dose not given beside the values
In short: (§4)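 Adjuvant-induced arthritis, female Lewis rats, six per group: M. butyricum in mineral oil (3 mg/mL, 0.1 mL) injected into right hind paw plantar tissue. Daily oral dosing from adjuvant day to day 28, 10 or 5 (mg/kg)/day according to mouse oral LD50 (≥1000 or <1000 mg/kg). Injected and noninjected paw swelling read by mercury-displacement plethysmometry on day 28.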

Rattus norvegicus [7] = organism: Rattus norvegicus; test: Average percent inhibition of the swelling of both injected and non injected paw was measured; […]; format: functional
Rattus norvegicus [8] = test: Total score is the sum of scores obtained in the adjuvant arthritis, acute toxicity, carrageenan edema, and prostaglandin synthetase assay; format: functional
Rattus norvegicus [9] = organism: Rattus norvegicus; test: Average percent inhibition (arthritis score)of the swelling of both injected and non injected paw was measured; format: functional
In short: (§5)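 Adjuvant arthritis in inbred female Lewis rats, groups of six, acclimatized 2 weeks. Arthritis induced by injecting 0.1 mL M. butyricum in mineral oil (3 mg/mL) into right hind paw plantar tissue. Oral dosing daily from adjuvant day to day 28: 10 (mg/kg)/day if mouse oral LD50 ≥1000 mg/kg, else 5 (mg/kg)/day. Swelling of injected and noninjected paws measured day 28 by mercury-displacement plethysmometry; mean percent inhibition scored 0–3.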

Rattus norvegicus [10] = organism: Rattus norvegicus; test: Tested for enhancement in the rat paw not injected with carrageenan.; format: functional
[11] = molecular target: T1, Cyclooxygenase (Bos taurus); test: Tested for Prostaglandin synthetase inhibition in Bovine seminal vesicle microsomes using Beckman liquid scintillation counter at 10 e-5 M; format: functional; conditions: Microsome
Rattus norvegicus [12] = test: Tested for percent enhancement of carrageenan paw edema in rat, administered orally at a dose of one tenth of oral lethal dose in mice; format: functional; in short: as §1
Rattus norvegicus [13] = organism: Rattus norvegicus; test: Average percent inhibition (arthritis score=1) of the swelling of both injected and non injected paw was measured; […]; format: functional
Rattus norvegicus [14] = test: Tested for inhibition at the dose of 5(mg/kg)/day in the rat paw not injected with carrageenan.; format: functional; conditions: in the assay text read “adjuvant” for “carrageenan”; in short: as §4
Rattus norvegicus [15] = organism: Rattus norvegicus; test: Average percent inhibition (arthritis score=1) of the swelling of both injected and non injected paw was measured;values ranges from: […]-[…]; format: functional
Rattus norvegicus [16] = organism: Rattus norvegicus; test: Average percent inhibition (arthritis score)of the swelling of both injected and non injected paw was measured; […]; format: functional
Rattus norvegicus [17] = test: Minimum effective dose against adjuvant arthritis on therapeutic dosing (peroral administration); format: functional; conditions: po, read-out: MED
In short: (§6)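 Female Lewis rats given adjuvant arthritis by plantar M. butyricum in mineral oil. Oral daily dosing either from adjuvant day to day 28 (continuous), day 16 to day 28 (therapeutic), or day 5 pre- to day 5 postadjuvant (prophylactic). MED: lowest dose producing significant (p < 0.05) inhibition of noninjected paw swelling on day 28, by plethysmometry.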

Rattus norvegicus [18] = test: Minimum effective dose against adjuvant arthritis on administration); format: functional; conditions: read-out: MED; in short: as §6
[19] = Inhibitory concentration against PG synthetase; format: functional
Rattus norvegicus [20] = test: Effective dose against analgesic activity (peroral administration); format: functional; conditions: po
[21] = Lethal dose in rats(peroral administration); format: toxicity, organism-based; conditions: rat, in vivo, po
Rattus norvegicus [22] = test: Effective dose against gastroulcerogenic activity (peroral administration); format: functional; conditions: po
In short: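 Groups of six Sprague-Dawley rats given oral doses once daily for 3 days; inner stomach surface examined for lesions 24 h after last dose. ED50 is the dose giving macroscopically visible lesions in 50% of rats.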

[23] = Lethal dose in mice(peroral administration); format: toxicity, organism-based; conditions: mouse, in vivo, po; in short: as §3
Rattus norvegicus [24] = test: Effective dose against nystatin edema(peroral administration); format: functional; conditions: po
Rattus norvegicus [25] = test: Effective dose against carrageenan edema(peroral administration); format: functional; conditions: po
In short: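 Sprague-Dawley rats fasted 18 h, dosed orally in 0.5% carboxymethylcellulose suspension 1 h before 0.1 mL of 1% carrageenan into right hind paw plantar tissue. Paw swelling in treated versus control rats measured 3 h post-carrageenan by mercury-displacement plethysmometry; ED50 given in mg/kg po.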

Rattus norvegicus [26] = test: Minimum effective dose against adjuvant arthritis on prophylactic dosing (peroral administration); format: functional; conditions: po, read-out: MED; in short: as §6
Rattus norvegicus [27] = organism: Rattus norvegicus; test: Average percent inhibition (arthritis score=3) of the swelling of both injected and non injected paw was measured; format: functional; in short: as §5
Rattus norvegicus [28] = organism: Rattus norvegicus; test: Minimum effective dose is the lowest dose preventing any futher increase in body temperature; format: functional; conditions: read-out: MED
In short: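 Antipyretic test, oral dosing; MED defined as the lowest dose preventing any further increase of body temperature.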

Rattus norvegicus [29] = organism: Rattus norvegicus; test: Average percent inhibition (arthritis score=2) of the swelling of both injected and non injected paw was measured;values ranges from: […]-[…]; format: functional
Rattus norvegicus [30] = organism: Rattus norvegicus; test: Average percent inhibition (arthritis score=0) of the swelling of both injected and non injected paw was measured; format: functional; in short: as §5
[31] = Toxic score was measured as lethal dose in orally administered mice;Values ranges from: 500-1000; format: toxicity, organism-based; conditions: mouse, in vivo, po; in short: as §2
[32] = Tested for percent inhibition of carrageenan paw edema in rat, administered orally at a dose of one tenth of lethal dose; format: organism-based; conditions: in vivo, po; in short: as §1
Rattus norvegicus [33] = organism: Rattus norvegicus; test: Average percent inhibition (arthritis score) of the swelling of both injected and non injected paw was measured; […]; format: functional

SMILES	inhibition [1] [%]	Inhibition (Rattus norvegicus [2]) [%]	Inhibition (Rattus norvegicus [3]) [%]	LD50 [4] [mg/kg]	LD50 [5] [mg/kg]	Inhibition (Rattus norvegicus [6]) [%]	Total score (Rattus norvegicus [8])	further results
Cc1cc(N/C(=N/c2ccccc2)Nc2nccs2)c2ccccc2n1	83.8	46	59	> 1000	> 1000	47	10	Inhibition (Rattus norvegicus [7]): 49%
Cc1cc(N/C(=N/C2CCCCC2)Nc2nc(C)c(C)s2)c2ccccc2n1	87.9	7	54	> 1000	> 1000		8	Inhibition (Rattus norvegicus [9]): <10%; Enhancement (Rattus norvegicus [10]): 63%
CCCCCCCCCC/N=C(\Nc1nccs1)Nc1cc(C)nc2ccccc12			4		> 1000			inhibition [11]: 4.5%
CCOC(=O)c1csc(/N=C(\Nc2cc(C)nc3ccccc23)NC2CCCCC2)n1	89.8	4		> 1000	> 1000	24	7	Enhancement (Rattus norvegicus [12]): 1%; Inhibition (Rattus norvegicus [13]): 29%
CCCC/N=C(/Nc1nccs1)Nc1cc(C)nc2ccccc12	0.6		89		800		6	Inhibition (Rattus norvegicus [14]): 34%; Inhibition (Rattus norvegicus [15]): 29%
CC(C)(C)/N=C(/Nc1nccs1)Nc1cccnc1Cl			19		> 1000			inhibition [11]: 10.1%
Cc1cc(N/C(=N/C(C)(C)C)Nc2nnc(C)s2)c2ccccc2n1	33	45	85	> 1000	> 1000	51	9	Inhibition (Rattus norvegicus [16]): 49%
Cc1cc(/N=C(\Nc2nccs2)NC2CCCCC2)c2ccccc2n1 [TIMEGADINE]	100	53	68	> 1000	> 1000	63	12	minimal effective dose (Rattus norvegicus [17]): 10 mg/kg; minimal effective dose (Rattus norvegicus [18]): 3 mg/kg; IC50 [19]: 2.5 µM; ED50 (Rattus norvegicus [20]): 68.5 mg/kg; LD50 [21]: 1220 mg/kg; ED50 (Rattus norvegicus [22]): 170 mg/kg; LD50 [23]: > 1000 mg/kg; ED50 (Rattus norvegicus [24]): 26.5 mg/kg; ED50 (Rattus norvegicus [25]): 29.6 mg/kg; minimal effective dose (Rattus norvegicus [26]): 10 mg/kg; Inhibition (Rattus norvegicus [27]): >=50%; minimal effective dose (Rattus norvegicus [28]): 12.4 mg/kg
Cc1cc(N/C(=N\C2CC2)Nc2nccs2)c2ccccc2n1	15.8	53	65		600	30	7	Inhibition (Rattus norvegicus [29]): 49%
CCOc1cc(N/C(=N/C(C)(C)C)Nc2nccs2)c2ccccc2n1	88.9	8	39		800	13	6	Inhibition (Rattus norvegicus [30]): <10%; LD50 [31]: 1000 mg/kg
CCCCCC/N=C(\Nc1nccs1)Nc1cc(C)nc2ccccc12	-23.8							LD50 [32]: 8 mg/kg
Cc1cc(N/C(=N/C2CCCCCCC2)Nc2nccs2)c2ccccc2n1	55.1	21	62	> 1000	> 1000		9	Inhibition (Rattus norvegicus [13]): 29%; Enhancement (Rattus norvegicus [10]): 8%
Cc1cc(/N=C(\Nc2cc(C)nc3ccccc23)NC2CCCCC2)sn1	83.2	1	48	> 1000	> 1000	21	9	Inhibition (Rattus norvegicus [33]): 29%
